Active and inactive are the calls of the source. The calls are words filed in the database; no cut-off is given here.

Experimental findings from ChEMBL document CHEMBL3352327, “Catechol-rhodanine derivatives: Specific and promiscuous inhibitors of Escherichia coli deoxyxylulose phosphate reductoisomerase (DXR)” (Bioorg Med Chem, 2014) are described below.

Series [1] concerns the target T1, Malate dehydrogenase (Thermus thermophilus) (UniProt P10584).
T1 sequence (whole entry): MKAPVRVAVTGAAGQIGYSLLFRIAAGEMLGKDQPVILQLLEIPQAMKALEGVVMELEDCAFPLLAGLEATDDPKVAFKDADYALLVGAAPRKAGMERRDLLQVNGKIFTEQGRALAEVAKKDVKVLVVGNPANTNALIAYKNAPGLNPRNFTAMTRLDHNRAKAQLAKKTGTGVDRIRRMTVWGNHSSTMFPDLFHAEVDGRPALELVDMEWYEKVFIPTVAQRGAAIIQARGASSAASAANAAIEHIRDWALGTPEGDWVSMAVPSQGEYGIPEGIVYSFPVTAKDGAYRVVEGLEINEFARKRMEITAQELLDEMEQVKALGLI
As to the kind of experiment: Inhibition of Thermus flavus MDH at 50 uM pre-incubated for 4 mins before reaction initiation in presence of OAA and NAPH in absence of 0.01% Triton X100 by UV-Vis spectrophotometry. In outline: (§1)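 MDH in 50 mM Tris/HCl pH 7.5 at 37 °C. Preincubated 4 min with inhibitor, with or without 0.01% (w/v) Triton X100. Reaction started by successive addition of oxaloacetate (250 µM final) and NADH (160 µM final). Initial rates followed as A340 decrease. At least duplicate; 0.4% DMSO final.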

Series [2] concerns the target T2, 1-deoxy-D-xylulose 5-phosphate reductoisomerase (Escherichia coli K-12) (UniProt P45568).
T2 sequence (whole entry): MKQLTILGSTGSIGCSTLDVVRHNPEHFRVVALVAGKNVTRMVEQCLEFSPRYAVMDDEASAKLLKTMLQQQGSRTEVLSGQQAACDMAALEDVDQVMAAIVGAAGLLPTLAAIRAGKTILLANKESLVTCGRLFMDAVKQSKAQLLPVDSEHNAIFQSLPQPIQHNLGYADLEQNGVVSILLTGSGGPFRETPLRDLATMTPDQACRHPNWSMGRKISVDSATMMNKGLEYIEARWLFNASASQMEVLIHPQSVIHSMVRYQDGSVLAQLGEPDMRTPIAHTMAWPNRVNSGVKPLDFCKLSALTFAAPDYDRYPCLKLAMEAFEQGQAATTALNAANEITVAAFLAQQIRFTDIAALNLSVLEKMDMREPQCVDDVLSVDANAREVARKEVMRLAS
Nature of the series: Inhibition of His-tagged Escherichia coli DXR at 20 uM pre-incubated for 2 mins before reaction initiation in presence of 160 uM NADPH in absence of 0.01% Triton X100. In outline: (§2)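 His-tagged E. coli DXR at 37 °C in 50 mM Tris/HCl pH 7.5 with 3 mM MgCl2 and 2 mM DTT. Enzyme preincubated 2 min with inhibitor and 480 µM DXP, then started with NADPH (160 µM final). Run with or without 0.01% Triton X100. Final DMSO 0.4% (v/v). IC50 taken from % residual activity vs log[inhibitor]; otherwise % inhibition at 20 µM.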

Series [3] deals with T2, 1-deoxy-D-xylulose 5-phosphate reductoisomerase (Escherichia coli K-12). Conditions: 1 to 8 uM.
Series [4] shares this target. As to the kind of experiment: Inhibition of His-tagged Escherichia coli DXR at 6 uM pre-incubated for 2 mins before reaction initiation in absence of 160 uM NADPH. In outline:
(§3)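 H-DXR in 50 mM Tris/HCl pH 7.5, 3 mM MgCl2, 2 mM DTT, 37 °C. Enzyme preincubated 2 min with inhibitor at 6 µM, with or without NADPH (160 µM). Reaction started by DXP (480 µM final) to measure residual activity.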

Series [5] concerns the target T1, Malate dehydrogenase (Thermus thermophilus). As to the kind of experiment: Inhibition of Thermus flavus MDH at 50 uM pre-incubated for 4 mins before reaction initiation in presence of OAA and NAPH in presence of 0.01% Triton X100 by UV-Vis spectrophotometry. A digest of the protocol: as §1
The test system of series [6] is Escherichia coli. As to the kind of experiment: Antimicrobial activity against Escherichia coli XL1 Blue at 400 nmol/4 uL by paper disc diffusion method. Type of series: functional. In outline:
(§4)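 Paper disc diffusion on E. coli XL1 Blue. Discs impregnated with compound dissolved in DMSO (4 µL): 400 nmol in the initial screen, then 200 to 800 nmol. Read-out is the diameter of the growth inhibition zone (mm).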

The target in series [7] is T3, 1-deoxy-D-xylulose 5-phosphate reductoisomerase (Escherichia coli K-12, UniProt P45568).
T3 sequence (P45568 whole entry): T2 sequence (whole entry)
Nature of the series: Inhibition of His-tagged Escherichia coli DXR pre-incubated for 2 mins before reaction initiation in presence of 160 uM NADPH in presence of 0.01% Triton X100. A digest of the protocol: as §2

For series [8], the system named is Escherichia coli. As to the kind of experiment: Antimicrobial activity against Escherichia coli XL1 Blue at 800 nmol/4 uL by paper disc diffusion method. Type of series: functional. In outline:
as §4

The target of series [9] is T3, 1-deoxy-D-xylulose 5-phosphate reductoisomerase. Nature of the series: Inhibition of His-tagged Escherichia coli DXR pre-incubated for 2 mins before reaction initiation in presence of 160 uM NADPH in absence of 0.01% Triton X100.
The nature of series [10]: Lipophilicity, log P of the compound. Type of series: physicochemical. To be noted: octanol/water.
Series [11] deals with T2, 1-deoxy-D-xylulose 5-phosphate reductoisomerase (Escherichia coli K-12). Nature of the series: Inhibition of His-tagged Escherichia coli DXR at 6 uM pre-incubated for 2 mins before reaction initiation in presence of 160 uM NADPH. A digest of the protocol: as §3
The target in series [12] is T4, Malate dehydrogenase (Thermus thermophilus, UniProt P10584).
T4 sequence (P10584 whole entry): T1 sequence (whole entry)
As to the kind of experiment: Inhibition of Thermus flavus MDH pre-incubated for 4 mins before reaction initiation in presence of OAA and NAPH in absence of 0.01% Triton X100 by UV-Vis spectrophotometry. A digest of the protocol:
as §1

Series [13] concerns the target T1, Malate dehydrogenase (Thermus thermophilus). Nature of the series: Inhibition of Thermus flavus MDH at 10 uM pre-incubated for 4 mins before reaction initiation in presence of OAA and NAPH in presence of 0.01% Triton X100 by UV-Vis spectrophotometry. In outline:
as §1

Series [14] addresses T2, 1-deoxy-D-xylulose 5-phosphate reductoisomerase (Escherichia coli K-12). As to the kind of experiment: Inhibition of His-tagged Escherichia coli DXR at 20 uM pre-incubated for 2 mins before reaction initiation in presence of 160 uM NADPH in presence of 0.01% Triton X100. In outline: as §2
The target is the same in series [15]. To be noted: 10 uM.
Series [16] shares this target. Nature of the series: Inhibition of His-tagged Escherichia coli DXR at 10 uM pre-incubated for 2 mins before reaction initiation in presence of 160 uM NADPH.
For series [17], the target named is T3, 1-deoxy-D-xylulose 5-phosphate reductoisomerase.
Series [18] deals with T4, Malate dehydrogenase. As to the kind of experiment: Inhibition of Thermus flavus MDH pre-incubated for 4 mins before reaction initiation in presence of OAA and NAPH in presence of 0.01% Triton X100 by UV-Vis spectrophotometry. A digest of the protocol: as §1

Take `O=C(O)CN1C(=O)/C(=C/c2ccccc2)SC1=S`: the inhibition in [1] and in [2] was less than 5% throughout.

`O=C(CN1C(=O)/C(=C/c2ccc(O)c(O)c2)SC1=S)NO`: in series [3], the inhibition result is “Active”. In addition, the inhibition is 70% in series [4], 53% in [5] and 29% in series [11]. The “inhibition zone (IZ)” value is given as 14 mm with Escherichia coli [6] and 20 mm in the series with Escherichia coli [8]. Also, the half-inhibitory concentration (IC50) amounted to 6.1 µM in [7], 3.8 µM in series [9] and 3.4 µM at Malate dehydrogenase [12]. The compound further returned a log partition coefficient (logP) in series [10] of 1.8.

Take `O=C(CN1C(=O)/C(=C/c2cccc(O)c2O)SC1=S)Nc1ccc(Oc2ccc(Cl)cc2)cc1`: the inhibition in [4] is 63%; in series [13], less than 5%; in series [11], 43%; in series [14], less than 5%. Also, the figures for the 50% inhibitory concentration (IC50) (in series [9]; at Malate dehydrogenase [12]) were 3.3 µM and 0.7 µM, respectively.

As to `O=C(CN1C(=O)/C(=C/c2ccc(O)cc2O)SC1=S)Nc1ccc(Oc2ccc(Cl)cc2)cc1`, the inhibition in [13] is less than 5%. For the same compound, the concentration for half-maximal inhibition (IC50) came to 58 µM in [9] and 1.3 µM at Malate dehydrogenase [12].

On to `Cc1ccc(Oc2ccc(NC(=O)CN3C(=O)/C(=C/c4ccc(O)c(O)c4)SC3=S)cc2)cc1`, for which the inhibition in [15] was less than 5%; in series [4], 38%; in series [5] it was less than 5%; in series [16], 53%; in series [11], 30%; in series [14], 10%. In addition, the IC50 in series [9] amounted to 4.1 µM; on Malate dehydrogenase [12] it was 0.4 µM.

In the case of `Cc1ccc(Oc2ccc(NC(=O)CN3C(=O)/C(=C/c4cccc(O)c4O)SC3=S)cc2)cc1`, the inhibition in [4] is 60%; in [13], less than 5%; in series [11], 38%; in series [14], less than 5%. Besides, the IC50 in series [9] turned out to be 3.6 µM; on Malate dehydrogenase [12] it was 1 µM.

On to `O=C(CN1C(=O)/C(=C/c2ccc(O)c(O)c2)SC1=S)Nc1ccc(Oc2ccc(Cl)cc2)cc1`, for which the inhibition in [4] is 64%; in series [5], less than 5%; in series [11], 41%; in series [14] it was less than 5%. Also, the IC50 in series [9] was 3.2 µM; on Malate dehydrogenase [12], 0.5 µM.

In series [3], `O=C(O)CN1C(=O)/C(=C/c2ccc(O)c(O)c2)SC1=S` returned an alphaKi of 3 µM. Moreover, the inhibition in series [4] worked out at 61%; in series [11], 41%. Also, the Ki in series [17] was 7.7 µM. Further, the concentration for half-maximal inhibition (IC50) in [7] worked out at 4.4 µM; at Malate dehydrogenase [18], 15 µM; in series [9] it was 3.1 µM; at Malate dehydrogenase [12], 4.7 µM. Further, in [10], the logP turned out to be 1.
